Experimental findings from ChEMBL document CHEMBL1121826, “Relation of conformation to antitumor activity of platinum(II) complexes of 1,2-cyclohexanediamine and 2-(aminomethyl)cyclohexylamine isomers against leukemia P388” (J Med Chem, 1981) are described below.

By T/C is commonly meant the ratio of treated to control.

The nature of series [1]: Therapeutic index was determined against leukemia P388 cells in mice. It is filed as cell-based. The settings on record: mouse. A digest of the protocol:
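CDF1 mice implanted ip with 10^6 P388 cells on day 0 and dosed ip on days 1 and 5 (saline, or saline plus Tween 80 suspension if insoluble); 6 treated and 10 control mice. % T/C from median survival. TI is optimal dose divided by MED (lowest dose giving % T/C above 120), per the NCI platinum analogue protocol.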

Series [2] relates to P388. Kind of series: Optimal dose against leukemia P388 in CDF1 mice. The settings on record: Mus musculus. Type of series: functional, cell-based. A digest of the protocol:
(§1)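 CDF1 [(BALB/c × DBA/2)F1] mice given 10^6 P388 cells ip on day 0; treatment ip on days 1 and 5; insoluble complexes suspended in physiological saline with a few drops of Tween 80. Groups of 6 treated and 10 control mice. Median survival of treated (T) and control (C) groups calculated; activity expressed as % T/C.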

Series [3] relates to P388. Kind of series: Toxic dose against leukemia P388 in CDF1 mice. It is filed as functional, cell-based. The settings on record: Mus musculus. The method, boiled down:
as §1

Series [4] deals with P388. Kind of series: Minimum effective dose (MED) against leukemia P388 in CDF1 mice. The settings on record: Mus musculus. Type of series: functional, cell-based. A digest of the protocol: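 P388 model in CDF1 mice: 10^6 cells ip on day 0, ip dosing on days 1 and 5; 6 treated and 10 control mice per group. Median survival days give % T/C. MED is the lowest dose at which % T/C exceeded 120.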

In series [5] the test system is P388. Kind of series: Antitumor activity against leukemia P388 in CDF1 mice. Type of series: functional, cell-based. The settings on record: Mus musculus. A digest of the protocol:
as §1

Where “and” joins values, the source holds several entries; their conditions need not be identical. Identical values can stand only once.

Take “0-Hexyl-1,3-diamine-platinum 2,2-dichloride [listing 1 of 2 here]”: the TI in series [1] was 4.

For the substance “0-Hexyl-1,3-diamine-platinum 2,2-dichloride [listing 2 of 2 here]”, the Optimal dose in the series on P388 [2] is 6.25 mg/kg. This substance also registered a Toxic dose in the series on P388 [3] of 12.5 mg/kg. In the series on P388 [4], the MED worked out at 1.56 mg/kg. The T/C with P388 [5] was 206% and 127%.

Substance CISPLATIN [listing 1 of 2 here] gave a TI in series [1] of 4.

Take CISPLATIN [listing 2 of 2 here]: the Optimal dose with P388 [2] was 3.12 mg/kg. Further, the Toxic dose with P388 [3] turned out to be 12.5 mg/kg. In the series on P388 [4], this substance had an MED of 0.78 mg/kg. Further, the T/C in the series with P388 [5] was 230% (2×) and 134% (2×).

With “amcha (cis-d)-2-(aminomethyl)cyclohexylamine platinum (II) complex [listing 1 of 5 here]”, the TI result in series [1] is “>= 16”.

Take “amcha (cis-d)-2-(aminomethyl)cyclohexylamine platinum (II) complex [listing 2 of 5 here]”: the TI in series [1] turned out to be 32.

Take “amcha (cis-d)-2-(aminomethyl)cyclohexylamine platinum (II) complex [listing 3 of 5 here]”: the TI result in series [1] is recorded as “>= 4”.

With “amcha (cis-d)-2-(aminomethyl)cyclohexylamine platinum (II) complex [listing 4 of 5 here]”, in series [1], the TI came to 16.

Substance “amcha (cis-d)-2-(aminomethyl)cyclohexylamine platinum (II) complex [listing 5 of 5 here]” had an MED with P388 [4] of less than 0.39 mg/kg. The T/C in the series with P388 [5] was 160% [middle of 8 runs].

For “amcha (cis-l)-2-(aminomethyl)cyclohexylamine platinum (II) complex [listing 1 of 6 here]”, the TI result in series [1] was “>= 32”.

Consider “amcha (cis-l)-2-(aminomethyl)cyclohexylamine platinum (II) complex [listing 2 of 6 here]”, for which, in series [1], the TI turned out to be 32.

As for “amcha (cis-l)-2-(aminomethyl)cyclohexylamine platinum (II) complex [listing 3 of 6 here]”, the TI in series [1] is more than 16.

In turn, “amcha (cis-l)-2-(aminomethyl)cyclohexylamine platinum (II) complex [listing 4 of 6 here]” showed a TI in series [1] of more than 8.

“amcha (cis-l)-2-(aminomethyl)cyclohexylamine platinum (II) complex [listing 5 of 6 here]” showed a TI in series [1] of 8.

As for “amcha (cis-l)-2-(aminomethyl)cyclohexylamine platinum (II) complex [listing 6 of 6 here]”, the MED in the series with P388 [4] is < 0.78 mg kg-1 (3×) and < 1.56 mg kg-1 and 0.78 mg kg-1. The T/C in the series with P388 [5] was 148% [middle of 11 runs].

Consider “amcha (trans-d)-2-(aminomethyl)cyclohexylamine platinum (II) complex [listing 1 of 5 here]”, for which the TI in series [1] is 16.

In series [1], “amcha (trans-d)-2-(aminomethyl)cyclohexylamine platinum (II) complex [listing 2 of 5 here]” displayed a TI of 64.

For the substance “amcha (trans-d)-2-(aminomethyl)cyclohexylamine platinum (II) complex [listing 3 of 5 here]”, the TI entry in series [1] was “>= 64”.

As for “amcha (trans-d)-2-(aminomethyl)cyclohexylamine platinum (II) complex [listing 4 of 5 here]”, the TI entry in series [1] was “>= 16”.

Consider “amcha (trans-d)-2-(aminomethyl)cyclohexylamine platinum (II) complex [listing 5 of 5 here]”, for which the Toxic dose with P388 [3] is 100 mg kg-1 and > 100 mg kg-1 (2×) and > 200 mg kg-1. This substance also displayed an MED in the series with P388 [4] of less than 0.78 mg/kg. In addition, in the series on P388 [5], the T/C was 160% [middle of 8 runs].

In turn, “amcha (trans-l)-2-(aminomethyl)cyclohexylamine platinum (II) complex [listing 1 of 4 here]” displayed a TI in series [1] of 4.

“amcha (trans-l)-2-(aminomethyl)cyclohexylamine platinum (II) complex [listing 2 of 4 here]” returned a TI in series [1] of 16.

As for “amcha (trans-l)-2-(aminomethyl)cyclohexylamine platinum (II) complex [listing 3 of 4 here]”, the TI entry in series [1] is on record as “>= 16”.

“amcha (trans-l)-2-(aminomethyl)cyclohexylamine platinum (II) complex [listing 4 of 4 here]”: in the series on P388 [2], the Optimal dose was 12.5 mg kg-1 (3×) and 25 mg kg-1 and > 25 mg kg-1. For the same substance, the T/C in the series with P388 [5] was 158% [middle of 10 runs].

As to “dach (cis)-1,2-cyclohexanediamine platinum (II) complex [listing 1 of 4 here]”, the TI entry in series [1] is “>= 8”.

In series [1], “dach (cis)-1,2-cyclohexanediamine platinum (II) complex [listing 2 of 4 here]” returned a TI of 4.

“dach (cis)-1,2-cyclohexanediamine platinum (II) complex [listing 3 of 4 here]”: in series [1], the TI was found to be 16.

Consider “dach (cis)-1,2-cyclohexanediamine platinum (II) complex [listing 4 of 4 here]”, for which, in the series on P388 [2], the Optimal dose is 25 mg kg-1 (4×) and 12.5 mg kg-1. The T/C in the series on P388 [5] is 144% [middle of 10 runs].

“dach (trans-d)-1,2-cyclohexanediamine platinum (II) complex [listing 1 of 5 here]” registered a TI in series [1] of 8.

In turn, “dach (trans-d)-1,2-cyclohexanediamine platinum (II) complex [listing 2 of 5 here]” showed a TI in series [1] of 16.

As to “dach (trans-d)-1,2-cyclohexanediamine platinum (II) complex [listing 3 of 5 here]”, the TI in series [1] is given as 13.

As for “dach (trans-d)-1,2-cyclohexanediamine platinum (II) complex [listing 4 of 5 here]”, the TI result in series [1] is given as “>= 8”.

For “dach (trans-d)-1,2-cyclohexanediamine platinum (II) complex [listing 5 of 5 here]”, the T/C in the series on P388 [5] was 151% [middle of 12 runs].

As to “dach (trans-l)1,2-cyclohexanediamine platinum (II) complex [listing 1 of 2 here]”, the TI entry in series [1] is “>= 4”.

“dach (trans-l)1,2-cyclohexanediamine platinum (II) complex [listing 2 of 2 here]” gave an Optimal dose with P388 [2] of 6.25 mg/kg. Besides, the Toxic dose in the series on P388 [3] came to 25 mg/kg. In addition, in the series on P388 [4], the MED is less than 1.56 mg/kg.

As to “dach (trans-l)-1,2-cyclohexanediamine platinum (II) complex [listing 1 of 4 here]”, in series [1], the TI entry is “>= 16”.

Consider “dach (trans-l)-1,2-cyclohexanediamine platinum (II) complex [listing 2 of 4 here]”, for which the TI in series [1] worked out at 8.

The substance “dach (trans-l)-1,2-cyclohexanediamine platinum (II) complex [listing 3 of 4 here]” yielded a TI in series [1] of 4.

For “dach (trans-l)-1,2-cyclohexanediamine platinum (II) complex [listing 4 of 4 here]”, in the series with P388 [5], the T/C is 182% [middle of 10 runs].
